Shown are actives, neighbours in structure and some others; about 2.4% of the full set was active somewhere.
TNF necrop inh = inhibitors of TNF-alpha triggered necroptosis, primary screen, cell-based, Jurkat FADD-/-, single concentration. 0.068% of 220,000 active. activation (protection from cell death), % at 10 µM. AID 463075, 2010. Jurkat FADD-/- TNF necroptosis rescue, ATP luminescence, 24 h; 0 = TNF only, 100 = no-TNF cells;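 active = activation, meaning protection from cell death, of at least 50% relative to plate controls; inactive = activation below 50%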;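 note: necroptosis triggered by 40 ng/mL TNF-alpha added together with compound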
Dynein cargo inh = inhibitors of GR-EGFP nuclear translocation, primary screen, dynein cargo transport inhibitor project, imaging, high-content, 3617.4 mouse cells. 0.47% of 220,000 active. z-score, hits read low. AID 1381, 2008. test concentration mostly 20 µM; stimulated with dexamethasone, 1 µM; active compounds read low;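 active = plate z-score of nuclear minus cytoplasmic receptor signal below a set negative limit, without overly bright fluorescence or cell loss, cut at about -3.5 in these data, passing the limit was not always enough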;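 note: z-score of nuclear minus cytoplasmic ring GR-EGFP intensity difference per well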
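medium = tetracycline-free induction medium containing charcoal-stripped FBS | also added = 1.0 µM final dexamethasone stimulus | schedule = 48 h induction, 1 h compound, 30 min dex at 37 °C | technique = fixed, Hoechst-stained cells imaged at 10x for EGFP | measure = GR-EGFP nuclear translocation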
zVAD death inh = inhibitors of zVAD-triggered necroptosis, primary screen, L929 cells; L929 zVAD necroptosis rescue, ATP luminescence, 24 h; with zVAD 60 µM; viability rescue, % at 10 µM; 0.38% of 220,000 active; AID 1377, 2008;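 active = activation, scaled between plate controls, above about 75%, limit read from the data; inactive = activation under that limit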
Hck-Nef inh = inhibitors of Nef-activated human Hck kinase, primary screen, biochemical, Z-Lyte FRET, 384-well, Hck-YEEI; Recombinant Hck-YEEI plus Nef, Z-Lyte FRET kinase assay; inhibition, % at 20 µM; 0.68% of 220,000 active;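 active = Hck-Nef kinase inhibition above about 50%, limit read from the data; inactive = inhibition below that limit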
Target sequence (P08631 whole entry, looked up): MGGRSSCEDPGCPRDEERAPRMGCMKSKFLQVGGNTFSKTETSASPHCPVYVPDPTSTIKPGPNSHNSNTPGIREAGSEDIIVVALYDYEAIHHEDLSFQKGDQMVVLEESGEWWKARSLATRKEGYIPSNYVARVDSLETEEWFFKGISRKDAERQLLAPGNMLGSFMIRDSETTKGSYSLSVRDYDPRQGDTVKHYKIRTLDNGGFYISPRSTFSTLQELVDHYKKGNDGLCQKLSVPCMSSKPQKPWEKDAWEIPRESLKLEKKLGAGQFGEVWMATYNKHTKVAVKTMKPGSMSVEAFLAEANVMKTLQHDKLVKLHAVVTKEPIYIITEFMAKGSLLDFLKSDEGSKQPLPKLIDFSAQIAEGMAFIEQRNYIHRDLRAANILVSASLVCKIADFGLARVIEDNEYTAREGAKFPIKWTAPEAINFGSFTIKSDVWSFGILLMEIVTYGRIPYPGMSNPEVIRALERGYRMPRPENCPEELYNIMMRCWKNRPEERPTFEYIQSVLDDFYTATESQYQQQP
Mdm2 ligase inh = MDM2-luciferase reporter signal enhancers, primary screen, MDM2 E3 ligase inhibitor project, cell-based, luminescence, 1536-well. E3 ubiquitin-protein ligase Mdm2 (Homo sapiens), Q00987. cell-based MDM2 ubiquitination luciferase reporter, 2 h; 0 = plate control, 100 = twice control, blank-subtracted. signal enhancement, % at 5 µM. 0.11% of 210,000 active. AID 1230, 2008;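 active = signal enhancement of 30% or more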;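 note: luminescence tracks abundance of the self-degrading MDM2-luciferase fusion protein; higher signal means inhibition of MDM2 E3 ligase activity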
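Assay system: stable mammalian line carrying autodegrading MDM2–luciferase fusion reporter; amount: 2000 cells seeded into each well; buffer or medium: DMEM; benchmarks: plate control and blank wells; signal: luciferase luminescence; timing: 2 h compound exposure at 37 °C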
Autophagy mod = autophagy modulators in MEF cells, primary screen, imaging, high-content, MEF GFP-LC3 | MEF GFP-LC3 puncta imaging; test concentration mostly 10 µM | calls only at 10 µM (by protocol) | 0.98% of 190,000 active;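 active = percentage of spot-positive cells more than 3 SD above its plate mean, without a fluorescence outlier flag or 80% toxicity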
Numbers stand for hits.

For Cc1cc(-c2nnc3n2N=C(c2ccc(F)cc2)CS3)n[nH]1 the results were TNF necrop inh inactive, Dynein cargo inh inactive, zVAD death inh inactive, Hck-Nef inh inactive and Mdm2 ligase inh inactive.
CCCc1cc(=O)oc2c(CN(CC)CC)c(O)c(Cl)cc12 was read as TNF necrop inh inactive, Dynein cargo inh inactive, zVAD death inh inactive, Hck-Nef inh active and Mdm2 ligase inh inactive.
O=C(Nc1ccc(C(=O)O)cc1)/C(=C\c1cccc([N+](=O)[O-])c1)NC(=O)c1ccc(Br)o1 was read as TNF necrop inh inactive, Dynein cargo inh inactive, zVAD death inh inactive, Hck-Nef inh inactive, Mdm2 ligase inh inactive and Autophagy mod inactive.
N#C/C(=C\c1ccncc1)c1nc2ccccc2[nH]1 was read as TNF necrop inh inactive, Dynein cargo inh inactive, zVAD death inh inactive, Hck-Nef inh inactive, Mdm2 ligase inh inactive and Autophagy mod inactive.
`O=C(O)C1=C[C@H](c2ccc(F)cc2)C[C@H](OCCCCO)O1` gave TNF necrop inh inactive, Dynein cargo inh inactive, zVAD death inh inactive, Hck-Nef inh inactive and Mdm2 ligase inh inactive.
For O=C(Cn1cnc2ccc(Br)cc2c1=O)c1cccs1 the results were TNF necrop inh 74, Dynein cargo inh inactive, zVAD death inh inactive, Hck-Nef inh inactive, Mdm2 ligase inh inactive and Autophagy mod inactive.
`CCOC(=O)C1=C(C)Nc2ccccc2N=C1NC(=O)Cc1ccc(OC)cc1` gave TNF necrop inh inactive, Dynein cargo inh inactive, zVAD death inh inactive, Hck-Nef inh inactive, Mdm2 ligase inh inactive and Autophagy mod inactive.
CCN(CC)c1ccc(/C=C(/C#N)c2nc3ccccc3[nH]2)c(OC(C)C)c1 was read as TNF necrop inh inactive, Dynein cargo inh inactive, zVAD death inh inactive, Hck-Nef inh inactive, Mdm2 ligase inh inactive and Autophagy mod active.
For O=C(Nc1nc2ccccc2n1CCN1CCOCC1)c1cn(-c2ccccc2)nc1-c1ccccc1 the results were TNF necrop inh inactive, Dynein cargo inh inactive, zVAD death inh inactive, Hck-Nef inh inactive, Mdm2 ligase inh inactive and Autophagy mod active.
For O=C1CCC(=O)N1CCSC(=S)N1CCOCC1 the results were TNF necrop inh inactive, Dynein cargo inh inactive, zVAD death inh inactive, Hck-Nef inh inactive and Mdm2 ligase inh inactive.
Screening O=c1cc(-c2ccc(O)cc2)oc2c(O)c(O)c(O)c(O)c12 returned TNF necrop inh inactive, Dynein cargo inh inactive, zVAD death inh inactive, Hck-Nef inh inactive and Mdm2 ligase inh inactive.
For N#C/C(=C\c1ccc(-c2ccc([N+](=O)[O-])cc2)o1)C(=O)Nc1nc(-c2cccs2)cs1 the results were TNF necrop inh inactive, Dynein cargo inh inactive, zVAD death inh inactive and Hck-Nef inh 67.
Screening CSc1nc(N)n2nc(-c3ccccc3)cc2n1 returned TNF necrop inh inactive, Dynein cargo inh inactive, zVAD death inh inactive, Hck-Nef inh inactive and Mdm2 ligase inh inactive.
`CCOC(=O)c1cc2c(=O)n3ccccc3nc2n(CCCOC)c1=NC(=O)C(C)(C)C` gave TNF necrop inh inactive, Dynein cargo inh inactive, zVAD death inh inactive, Hck-Nef inh 159, Mdm2 ligase inh inactive and Autophagy mod inactive.
For CC1C/C(=C/c2ccncc2)C(=O)/C(=C/c2ccncc2)C1 (configuration not stated) the results were TNF necrop inh inactive, Dynein cargo inh -6, zVAD death inh inactive, Hck-Nef inh inactive, Mdm2 ligase inh inactive and Autophagy mod inactive.
Screening COC(=O)c1ccccc1NC(=O)Cn1c(-c2nonc2N)nc2ccccc21 returned TNF necrop inh inactive, Dynein cargo inh inactive, zVAD death inh inactive, Hck-Nef inh inactive, Mdm2 ligase inh inactive and Autophagy mod active.

From PubChem BioAssay
